According to ChEMBL document CHEMBL4251739, “Rhodanine as a Potent Scaffold for the Development of Broad-Spectrum Metallo-β-lactamase Inhibitors” (ACS Med Chem Lett, 2018):

What was measured:
Bacteria [1] = assay: Inhibition of bacterial L1 expressed in Escherichia coli DH10B assessed as potentiation of cefazolin-induced antibacterial activity by measuring decrease in cefazolin MIC after 16 hrs by broth micro-dilution method
How it was run: (§1)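 Dose-dependent cefazolin MIC assay against E. coli DH10B expressing L1 from a pBCSK plasmid, with varied inhibitor doses up to 256 µg/mL. Fold decrease in MIC was taken relative to cefazolin alone. Medium pH was monitored during the assay.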

[2] = Inhibition of bacterial L1 expressed in Escherichia coli BL21(DE3) using cefazolin as substrate by spectrometric method; parameters: species or system Bacteria
How it was run: (§2)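 Purified enzymes, overexpressed and purified by earlier methods, assayed under steady-state conditions by UV spectrometry in 50 mM Tris, pH 7.0. Substrate for NDM-1, VIM-2 and L1 was cefazolin (50 µM), read at 262 nm. Substrate for ImiS was imipenem (60 µM), read at 300 nm. Inhibitor varied 0–50 µM; IC50 is the concentration giving 50% loss of activity.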

Bacteria [3] = assay: Inhibition of bacterial L1 expressed in Escherichia coli DH10B assessed as potentiation of cefazolin-induced antibacterial activity by measuring cefazolin MIC at 256 ug/ml after 16 hrs by broth micro-dilution method (reference value: 32 ug/ml); how it was run: as §1
Bacteria [4] = assay: Inhibition of bacterial VIM2 expressed in Escherichia coli DH10B assessed as potentiation of cefazolin-induced antibacterial activity by measuring cefazolin MIC at 32 ug/ml after 16 hrs by broth micro-dilution method (reference value: 512 ug/ml)
Bacteria [5] = assay: Inhibition of bacterial L1 expressed in Escherichia coli DH10B assessed as potentiation of cefazolin-induced antibacterial activity by measuring cefazolin MIC at 16 ug/ml after 16 hrs by broth micro-dilution method (reference value: 32 ug/ml); how it was run: as §1
Bacteria [6] = assay: Inhibition of bacterial VIM2 expressed in Escherichia coli DH10B assessed as potentiation of cefazolin-induced antibacterial activity by measuring fold reduction in cefazolin MIC at 32 ug/ml after 16 hrs by broth micro-dilution method relative to cefazolin alone
Bacteria [7] = assay: Inhibition of bacterial L1 expressed in Escherichia coli DH10B assessed as potentiation of cefazolin-induced antibacterial activity by measuring cefazolin MIC at 32 ug/ml after 16 hrs by broth micro-dilution method (reference value: 32 ug/ml); how it was run: as §1
Bacteria [8] = assay: Inhibition of bacterial L1 expressed in Escherichia coli DH10B assessed as potentiation of cefazolin-induced antibacterial activity by measuring cefazolin MIC at 64 ug/ml after 16 hrs by broth micro-dilution method (reference value: 32 ug/ml); how it was run: as §1
[9] = Inhibition of bacterial VIM2 expressed in Escherichia coli BL21(DE3) using cefazolin as substrate by spectrometric method; parameters: species or system Bacteria; how it was run: as §2
Bacteria [10] = assay: Inhibition of bacterial NDM1 expressed in Escherichia coli DH10B assessed as potentiation of cefazolin-induced antibacterial activity by measuring fold reduction in cefazolin MIC at 32 ug/ml after 16 hrs by broth micro-dilution method relative to cefazolin alone
[11] = Cytotoxicity against mouse L929 cells assessed as cell viability up to 200 uM after 48 hrs by CCK8 assay relative to control; assay type: cell-based; conditions: read-out: Activity
How it was run: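 Mouse fibroblast L929 cells exposed to inhibitors at 12.5, 25, 50, 100, 200 and 400 µM working concentrations; percentage of cells maintaining viability measured.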

Bacteria [12] = assay: Inhibition of bacterial L1 expressed in Escherichia coli DH10B assessed as potentiation of cefazolin-induced antibacterial activity by measuring cefazolin MIC at 128 ug/ml after 16 hrs by broth micro-dilution method (reference value: 32 ug/ml); how it was run: as §1
Escherichia coli [13] = assay: Toxicity against Escherichia coli DH10B expressing bacterial L1 up to 256 ug/ml after 16 hrs by broth micro-dilution method; assay type: organism-based, K-12 substr. DH10B; conditions: in vivo
How it was run: (§3)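 Compounds alone, at the same doses used in the MIC potentiation assays, tested for antibacterial effect against E. coli with and without MβL expression.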

[14] = Inhibition of bacterial NDM1 expressed in Escherichia coli BL21(DE3) using cefazolin as substrate by spectrometric method; parameters: species or system Bacteria; how it was run: as §2
Escherichia coli [15] = assay: Toxicity against Escherichia coli DH10B up to 256 ug/ml after 16 hrs by broth micro-dilution method; assay type: organism-based, K-12 substr. DH10B; conditions: in vivo; how it was run: as §3
Bacteria [16] = assay: Inhibition of bacterial NDM1 expressed in Escherichia coli DH10B assessed as potentiation of cefazolin-induced antibacterial activity by measuring cefazolin MIC at 32 ug/ml after 16 hrs by broth micro-dilution method (reference value: 8 ug/ml)
Bacteria [17] = assay: Inhibition of bacterial L1 expressed in Escherichia coli DH10B assessed as potentiation of cefazolin-induced antibacterial activity by measuring fold reduction in cefazolin MIC at 256 ug/ml after 16 hrs by broth micro-dilution method relative to cefazolin alone; how it was run: as §1
Bacteria [18] = assay: Inhibition of bacterial ImiS expressed in Escherichia coli DH10B assessed as potentiation of imipenem-induced antibacterial activity by measuring imipenem MIC at 32 ug/ml after 16 hrs by broth micro-dilution method (reference value: 2 ug/ml)
Bacteria [19] = assay: Inhibition of bacterial L1 expressed in Escherichia coli DH10B assessed as potentiation of cefazolin-induced antibacterial activity by measuring fold reduction in cefazolin MIC at 32 ug/ml after 16 hrs by broth micro-dilution method relative to cefazolin alone; how it was run: as §1
[20] = Inhibition of bacterial ImiS expressed in Escherichia coli BL21(DE3) using imipenem as substrate by spectrometric method; parameters: species or system Bacteria; how it was run: as §2
Bacteria [21] = assay: Inhibition of bacterial ImiS expressed in Escherichia coli BL21(DE3) at 40 uM using imipenem as substrate by spectrometric method relative to control
Bacteria [22] = assay: Inhibition of bacterial L1 expressed in Escherichia coli BL21(DE3) at 0.8 uM using cefazolin as substrate by spectrometric method relative to control
Bacteria [23] = assay: Inhibition of bacterial VIM2 expressed in Escherichia coli BL21(DE3) at 4 uM using cefazolin as substrate by spectrometric method relative to control
Bacteria [24] = assay: Inhibition of bacterial NDM1 expressed in Escherichia coli BL21(DE3) at 20 uM using cefazolin as substrate by spectrometric method relative to control
[25] = Stability of the compound in pH 7 Tris buffer at 50 uM after 24 hrs by UV-Vis spectra analysis; assay type: physicochemical; conditions: pH 7, 24 h
How it was run: (§4)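 Compound at 50 µM held in MES (pH 5.5, 6.0, 6.5), in Tris (pH 7.0–8.5), or in Tris pH 7.0 containing L1. Absorbance change at 401 nm followed over 24 h.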

Bacteria [26] = assay: Inhibition of bacterial VIM2 expressed in Escherichia coli BL21(DE3) at 50 uM using cefazolin as substrate by spectrometric method relative to control
[27] = Stability of the compound in pH 6 to 6.5 MES buffer at 50 uM after 24 hrs by UV-Vis spectra analysis; assay type: physicochemical; conditions: pH 6, 24 h; how it was run: as §4
[28] = Stability of the compound in pH 7 Tris buffer at 50 uM after 24 hrs in presence of bacterial L1 by UV-Vis spectra analysis; assay type: ADME; conditions: pH 7, 24 h; how it was run: as §4

SMILES	inhibition (Bacteria [1])	IC50 [2]	MIC (Bacteria [3])	MIC (Bacteria [4])	MIC (Bacteria [5])	fold change (FC) (Bacteria [6])	MIC (Bacteria [7])	MIC (Bacteria [8])	IC50 [9]	fold change (FC) (Bacteria [10])	viability at 48 h [11]	MIC (Bacteria [12])	Activity (Escherichia coli [13])	IC50 [14]	Activity (Escherichia coli [15])	MIC (Bacteria [16])	fold change (FC) (Bacteria [17])	MIC (Bacteria [18])	fold change (FC) (Bacteria [19])	IC50 [20]	also measured
O=C(O)c1ccc(N2C(=O)/C(=C/c3ccc([N+](=O)[O-])cc3[N+](=O)[O-])SC2=S)cc1	Dose-dependent effect	20 nM	1 µg/mL	128 µg/mL	8 µg/mL	4	4 µg/mL	2 µg/mL	3900 nM	4 to 8	> 80%	2 µg/mL	Non-Toxic	6.7 µM	Non-Toxic	1 µg/mL	32	1 µg/mL	8	15.9 µM	
O=C(O)c1ccc(N2C(=O)/C(=C/c3ccccc3[N+](=O)[O-])SC2=S)cc1	Dose-dependent effect	50 nM	2 µg/mL	128 µg/mL	16 µg/mL	4	4 µg/mL	4 µg/mL	190 nM		80%	2 µg/mL	Non-Toxic	1.31 µM	Non-Toxic	4 µg/mL	16	1 µg/mL	8	3 µM	inhibition (Bacteria [21]): > 95%; inhibition (Bacteria [22]): > 95%; inhibition (Bacteria [23]): > 95%; inhibition (Bacteria [24]): > 95%
COc1ccc(/C=C2\SC(=S)N(c3ccc(C(=O)O)cc3)C2=O)cc1		310 nM		> 512 µg/mL			4 µg/mL			4 to 8				12 µM		2 µg/mL		0.5 µg/mL	8	15 µM	Stability [25]: Stable; inhibition (Bacteria [26]): < 50%; Stability [27]: Stable; Stability [28]: Stable
